Screens: PubChem, several laboratories
NF-kB neuron act: NF-kB expression increase, human neuronal cells; NF-kB reporter expression; hits give high values; actives 1.6% (n = 190,000); fold change at 12.5 µM; in the data active means fold change above about 3.3
APP 5'UTR act: activates APP 5'UTR luciferase reporter. SH-SY5Y APP 5'UTR luciferase reporter, luminescence; zero percent = DMSO vehicle wells. activation, % at 2 µM. actives 1% (n = 190,000);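 active means activation above a set limit, based on mean plus 3 SD of controls, cut at about 140% in these data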
STAT1 blocker: inhibitors of IFN-gamma induced STAT1 signaling; NIH 3T3 STAT1-luciferase reporter, luminescence; inhibition, % at 5.5 µM; actives 0.35% (n = 200,000);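 active means inhibition above a set limit, the mean inhibition across all tested compounds plus 3 SD, cut at about 34% in these data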;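 further: 0% = IFN-gamma with DMSO and 100% = IFN-gamma with 300 µM nifuroxazide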
STAT3 inh-1: STAT3 signaling inhibition | U3A cells, IL-6 STAT3-luciferase reporter, luminescence; host cell line lacks STAT1 | inhibition, % at 5.5 µM | actives 0.89% (n = 190,000) | AID 862;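 active means inhibition above the mean inhibition across all screened compounds plus 3 SD, cut at about 44% in these data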;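 further: 0% = DMSO only wells and 100% = 100 µM nifuroxazide control wells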
STAT3 activator: increases IL-6 driven STAT3 reporter signal | U3A cells, IL-6 STAT3-luciferase reporter, luminescence; 100% = signal with IL-6 EC80 alone | activation (% of control), % at 5.6 µM | AID 871 | actives 0.91% (n = 190,000);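 active means activation above the screen-wide mean of compound activation plus 3 SD, cut at about 130% in these data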;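 further: 0% = background luminescence of wells with medium and substrate only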
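Material: STAT3-luciferase reporter U3A cells. Controls: IL-6-treated wells, 100% activation. Read-out: % activation versus median of IL-6-stimulated wells. Probe or stimulus: IL-6 stimulus at 33 ng/mL final. Timing: compound 1 h, then IL-6 6 h at 37 °C. Signal: reporter luminescence signal.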
STAT1 activator: STAT1 signaling activation | NIH 3T3 STAT1-luciferase reporter, IFN-gamma, luminescence; 100% = IFN-gamma alone, no compound | activation (% of control), % at 5.5 µM | actives 2.6% (n = 200,000) | AID 932;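 active means activation above the screen-wide mean activation plus 3 SD, cut at about 130% in these data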;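 further: raw ratio to IFN-gamma control signal so 100% means no change and 0% no light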
STAT3 inh-2: confirmation of STAT3 signaling inhibitors. actives 45% (n = 1,200). shares compounds with STAT3 inh-1. U3A cells, IL-6 STAT3 luciferase reporter, luminescence; cell line lacks STAT1. inhibition, % at 5.7 µM;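 active means inhibition above the hit cutoff computed for the primary STAT3 screen, cut at about 44% in these data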;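 further: 0% = IL-6 plus DMSO and 100% = IL-6 plus nifuroxazide control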
NFkB inh STAT3ct: inhibits NF-kappaB, counter-screen to STAT3 inhibitors. shares compounds with STAT3 inh-1. HEK293T NF-kB luciferase reporter, TNF-alpha induced. inhibition, % at 5.7 µM. actives 36% (n = 1,200). AID 1308;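 active means inhibition above the mean of solvent-only control wells plus 3 SD, cutoff set per campaign, cut at about 13% in these data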;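 further: 0% = TNF-alpha with DMSO and 100% = TNF-alpha with MG high control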
STAT1 inh STAT3c: STAT1 inhibition in STAT3 inhibitor counter-screen | inhibition, % at 5.7 µM | NIH 3T3 STAT1-luciferase reporter, IFN-gamma induced, luminescence | shares compounds with STAT3 inh-1 | actives 27% (n = 1,200);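 active means inhibition above the mean plus 3 SD of solvent-only control wells, limit set per screening run, cut at about 16% in these data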;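 further: 0% = DMSO with IFN-gamma and 100% = nifuroxazide control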
The depositor's hits bear a star. This is a sample that favours compounds with a hit; in the whole collection about 4.9% have one here.

How did CCn1c(-c2sc(-c3ccccc3)nc2C)n[nH]c1=S do in these assays?
NF-kB neuron act: 1.2; APP 5'UTR act: -6; STAT1 blocker: -4; STAT3 inh-1: 9; STAT3 activator: 96; STAT1 activator: 101

What do the screens show for `N/C(=N\N=C\c1ccc2c(c1)OCO2)c1nonc1N`?
NF-kB neuron act: 7.6*; APP 5'UTR act: 221*; STAT1 blocker: -34; STAT3 inh-1: 54*; STAT3 activator: 55; STAT1 activator: 132*; STAT3 inh-2: 33; NFkB inh STAT3ct: -14; STAT1 inh STAT3c: -98

Results for CN(C)S(=O)(=O)c1ccc(C(=O)Nc2nc(-c3cc4ccccc4o3)cs2)cc1 ?
NF-kB neuron act: 1.4; APP 5'UTR act: 58; STAT1 blocker: 15; STAT3 inh-1: 53*; STAT3 activator: 58; STAT1 activator: 86; STAT3 inh-2: 76*; NFkB inh STAT3ct: 20*; STAT1 inh STAT3c: 16*

Results for Cc1sc2ncnc(N3CCN(CCOc4ccc(Cl)cc4)CC3)c2c1C ?
NF-kB neuron act: 1.1; APP 5'UTR act: -3; STAT1 blocker: 22; STAT3 inh-1: 76*; STAT3 activator: 37; STAT1 activator: 80; STAT3 inh-2: 77*; NFkB inh STAT3ct: 25*; STAT1 inh STAT3c: 20*

What do the screens show for `O=C(Nc1nc(-c2ccccc2)cs1)c1ccc(N2CCOCC2)c([N+](=O)[O-])c1`?
NF-kB neuron act: 0.36; APP 5'UTR act: -8; STAT1 blocker: 15; STAT3 inh-1: 72*; STAT3 activator: 38; STAT1 activator: 86; STAT3 inh-2: 77*; NFkB inh STAT3ct: 23*; STAT1 inh STAT3c: 16*

How did CCSc1nnc(NC(=O)/C=C/c2ccc3c(c2)OCO3)s1 do in these assays?
NF-kB neuron act: 1.4; APP 5'UTR act: -7; STAT1 blocker: -6; STAT3 inh-1: 11; STAT3 activator: 92; STAT1 activator: 105

What do the screens show for `CCCCC(=O)NC(=S)Nc1nnn(CCC)n1`?
NF-kB neuron act: 1; APP 5'UTR act: 12; STAT1 blocker: 1; STAT3 inh-1: 0; STAT3 activator: 101; STAT1 activator: 98

What do the screens show for `Cc1cc(N2CCN(c3nc4ccccc4s3)CC2)n2ncnc2n1`?
NF-kB neuron act: 0.5; APP 5'UTR act: -12; STAT1 blocker: 28; STAT3 inh-1: 83*; STAT3 activator: 35; STAT1 activator: 75; STAT3 inh-2: 73*; NFkB inh STAT3ct: 25*; STAT1 inh STAT3c: 30*

What do the screens show for `Cc1ccc2nc3ccc(N4CCCC4)nn3c(=O)c2c1`?
NF-kB neuron act: 1.7; APP 5'UTR act: 100; STAT1 blocker: -37; STAT3 inh-1: 9; STAT3 activator: 97; STAT1 activator: 134*

What do the screens show for `CC(=O)c1cccc(N=c2scc(-c3ccc(S(=O)(=O)N4CCOCC4)cc3)n2CCO)c1`?
NF-kB neuron act: 1.1; APP 5'UTR act: -17; STAT1 blocker: 24; STAT3 inh-1: 75*; STAT3 activator: 38; STAT1 activator: 79; STAT3 inh-2: 77*; NFkB inh STAT3ct: 27*; STAT1 inh STAT3c: 25*

How did CCOc1cc(C(=S)N2CCOCC2)ccc1OS(=O)(=O)c1ccc(NC(C)=O)cc1 do in these assays?
NF-kB neuron act: 0.66; APP 5'UTR act: -3; STAT1 blocker: 15; STAT3 inh-1: 58*; STAT3 activator: 56; STAT1 activator: 86; STAT3 inh-2: 45*; NFkB inh STAT3ct: 13; STAT1 inh STAT3c: 13

What do the screens show for `CCc1ccc(NC(=O)N2CCN(c3ccc(F)cc3)CC2)cc1`?
NF-kB neuron act: 1.1; APP 5'UTR act: 16; STAT1 blocker: 16; STAT3 inh-1: 19; STAT3 activator: 88; STAT1 activator: 84

What do the screens show for `CCOc1cc2[nH]c(=O)n(CCCC(=O)N(C)Cc3ccccc3)c(=O)c2cc1OCC`?
NF-kB neuron act: 1; APP 5'UTR act: 1; STAT1 blocker: -5; STAT3 inh-1: -3; STAT3 activator: 108; STAT1 activator: 104

Results for CCS(=O)(=O)c1ccc(N=Nc2ccc(O)c3ncccc23)c(OC)c1 ?
NF-kB neuron act: 0.8; APP 5'UTR act: -63; STAT1 blocker: -2; STAT3 inh-1: 55*; STAT3 activator: 56; STAT1 activator: 104; STAT3 inh-2: 16; NFkB inh STAT3ct: -5; STAT1 inh STAT3c: -18

Results for O=[N+]([O-])c1cc(/C=N/N2CCN(c3ccccc3)CC2)ccc1Cl ?
NF-kB neuron act: 1.1; APP 5'UTR act: -8; STAT1 blocker: -8; STAT3 inh-1: 14; STAT3 activator: 90; STAT1 activator: 108

Results for COc1cccc(C(=O)Nc2ccc(NC(=O)C(C)(C)C)cn2)c1 ?
NF-kB neuron act: 1.9; APP 5'UTR act: 138*; STAT1 blocker: 16; STAT3 inh-1: 58*; STAT3 activator: 55; STAT1 activator: 85; STAT3 inh-2: 8; NFkB inh STAT3ct: -14; STAT1 inh STAT3c: -67

Results for COc1cccc(NC(=O)Nc2cc(C)ccc2F)c1 ?
NF-kB neuron act: 1.5; APP 5'UTR act: 42; STAT1 blocker: -20; STAT3 inh-1: 12; STAT3 activator: 94; STAT1 activator: 118

How did Cc1ccc2nc(-c3cc(N)cc(N)c3)oc2c1 do in these assays?
NF-kB neuron act: 0.95; APP 5'UTR act: -38; STAT1 blocker: 3; STAT3 inh-1: 43*; STAT3 activator: 65; STAT1 activator: 97; STAT3 inh-2: 25; NFkB inh STAT3ct: 5; STAT1 inh STAT3c: -15

How did O=C(Nc1cc(S(=O)(=O)N2CCCCC2)ccc1Cl)c1ccccc1NS(=O)(=O)c1ccc(F)cc1 do in these assays?
NF-kB neuron act: 0.35; APP 5'UTR act: 1; STAT1 blocker: 26; STAT3 inh-1: 51*; STAT3 activator: 58; STAT1 activator: 77; STAT3 inh-2: 36; NFkB inh STAT3ct: 18*; STAT1 inh STAT3c: 29*

What do the screens show for `Cc1cc(C)c(S(=O)(=O)N2CCCCC2)c(C)c1N(C)S(=O)(=O)c1ccc(Cl)cc1`?
NF-kB neuron act: 0.93; APP 5'UTR act: -2; STAT1 blocker: 3; STAT3 inh-1: 2; STAT3 activator: 103; STAT1 activator: 97

Results for Cc1nc(Nc2nc3ccccc3o2)nc2c1CCC2 ?
NF-kB neuron act: 3.7*; APP 5'UTR act: 125; STAT1 blocker: 8; STAT3 inh-1: 70*; STAT3 activator: 45; STAT1 activator: 93; STAT3 inh-2: 28; NFkB inh STAT3ct: -7; STAT1 inh STAT3c: -66
